Measurements taken from ChEMBL document CHEMBL1123878, “Potential antitumor agents. 50. In vivo solid-tumor activity of derivatives of N-[2-(dimethylamino)ethyl]acridine-4-carboxamide” (J Med Chem, 1987).
Activity calls are given as the source filed them. The rule behind the calls is not given here.

Assays:
[1] = tested on: P388; assay: Percentage increase in life span of tumor bearing animals compared to non treated, tumor-bearing controls when treated at the optimal dose of 30 mg/kg/day intraperitoneally; type: functional; conditions: Mus musculus, P388, ip; route intraperitoneal
[2] = tested on: L1210; assay: Inhibition murine leukemia L1210 cell growth in culture; type: functional, cell-based; conditions: Mus musculus
Procedure, shortened: (§1)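 IC50 is the drug concentration, in nM, that inhibits growth of the cultured cell line by 50%.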

[3] = Lipophilicity index (Rm) (HPLC); type: physicochemical
[4] = Base strength is expressed as pKa, determined in water at 25 degrees Centigrade by spectrophotometric method.; type: physicochemical
[5] = Selectivity ratio of IC50 of HCT to IC50 of L1210 cell lines; type: functional
[6] = tested on: HCT-8; assay: Inhibition of human colon tumor (HCT-8) cell growth in culture; type: functional, cell-based; procedure, shortened: as §1
[7] = tested on: P388; assay: Percentage increase in life span of tumor bearing animals compared to non treated, tumor-bearing controls when treated at the optimal dose of 150 mg/kg/day intraperitoneally; IA denotes inactive; type: functional, organism-based; conditions: Mus musculus
Procedure, shortened: (§2)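 Drug was given ip in 0.1 mL 30% v/v ethanol/water. For P388, 10^6 cells were inoculated ip and dosing was on days 1, 5 and 9, with >20% significant. For Lewis lung, 10^6 cells were inoculated iv and dosing was on days 5, 9 and 13, with >40% significant. The read-out is % lifespan increase over untreated controls.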

[8] = tested on: Lewis lung carcinoma cell line; assay: (§3) Percentage increase in life span of tumor bearing animals compared to non treated, tumor-bearing controls when treated at the optimal dose of 100 mg/kg/day intraperitoneally; type: functional; conditions: Mus musculus, ip, route intraperitoneal
[9] = tested on: P388; assay: as §3; type: functional; conditions: Mus musculus, P388, ip; route intraperitoneal
[10] = tested on: Lewis lung carcinoma cell line; assay: (§4) Percentage increase in life span of tumor bearing animals compared to non treated, tumor-bearing controls when treated at the optimal dose of 65 mg/kg/day intraperitoneally; IA denotes inactive; type: functional, organism-based; conditions: Mus musculus; procedure, shortened: as §2
[11] = tested on: P388; assay: as §4; type: functional, organism-based; conditions: Mus musculus; procedure, shortened: as §2
[12] = tested on: Lewis lung carcinoma cell line; assay: Percentage increase in life span of tumor bearing animals compared to non treated, tumor-bearing controls when treated at the optimal dose of 20 mg/kg/day ip (LL); type: functional, organism-based; conditions: Mus musculus
[13] = tested on: P388; assay: Percentage increase in life span of tumor bearing animals compared to non treated, tumor-bearing controls when treated at the optimal dose of 13.3 mg/kg/day ip (P388); type: functional; conditions: Mus musculus, route intraperitoneal
[14] = tested on: Lewis lung carcinoma cell line; assay: (§5) Percentage increase in life span of tumor bearing animals compared to non treated, tumor-bearing controls when treated at the optimal dose of 150 mg/kg/day intraperitoneally; type: functional; conditions: Mus musculus, ip, route intraperitoneal
[15] = tested on: P388; assay: Percentage increase in life span of compound-treated, tumor bearing animals compared to non treated, tumor-bearing controls when treated at the optimal dose of 150 mg/kg/day intraperitoneally; type: functional; conditions: Mus musculus, P388, ip; route intraperitoneal
[16] = tested on: P388; assay: as §5; type: functional; conditions: Mus musculus, P388, ip; route intraperitoneal
[17] = tested on: Lewis lung carcinoma cell line; assay: (§6) Percentage increase in life span of compound-treated, tumor bearing animals compared to non treated, tumor-bearing controls when treated at the optimal dose of 100 mg/kg; type: functional; conditions: Mus musculus
[18] = tested on: P388; assay: as §6; type: functional; conditions: Mus musculus
[19] = tested on: Lewis lung carcinoma cell line; assay: Percentage increase in life span of tumor bearing animals compared to non treated, tumor-bearing controls when treated at the optimal dose of 150 mg/kg/day ip (LL); type: functional; conditions: Mus musculus
[20] = tested on: P388; assay: Percentage increase in life span of tumor bearing animals compared to non treated, tumor-bearing controls when treated at the optimal dose of 100 mg/kg/day ip (P388); type: functional; conditions: Mus musculus, route intraperitoneal
[21] = tested on: P388; assay: Percentage increase in life span of tumor bearing animals compared to non treated, tumor-bearing controls when treated at the optimal dose of 225 mg/kg/day intraperitoneally; IA denotes inactive; type: functional, organism-based; conditions: Mus musculus; procedure, shortened: as §2
[22] = tested on: Lewis lung carcinoma cell line; assay: Percentage increase in life span of tumor bearing animals compared to non treated, tumor-bearing controls when treated at the optimal dose of 100 mg/kg/day intraperitoneally; IA denotes inactive; type: functional, organism-based; conditions: Mus musculus; procedure, shortened: as §2
[23] = tested on: P388; assay: Percentage increase in life span of tumor bearing animals compared to non treated, tumor-bearing controls when treated at the optimal dose of 225 mg/kg/day ip (P388); type: functional; conditions: Mus musculus, route intraperitoneal
[24] = tested on: P388; assay: Percentage increase in life span of tumor bearing animals compared to non treated, tumor-bearing controls when treated at the optimal dose of 4.5 mg/kg/day intraperitoneally; type: functional; conditions: Mus musculus, P388, ip; route intraperitoneal
[25] = tested on: Lewis lung carcinoma cell line; assay: Percentage increase in life span of tumor bearing animals compared to non treated, tumor-bearing controls when treated at the optimal dose of 4.5 mg/kg/day intraperitoneally; IA denotes inactive; type: functional, organism-based; conditions: Mus musculus; procedure, shortened: as §2

Row | SMILES | IC50 [2] [nM] | Rm [3] | pKa [4] | Ratio [5] | IC50 [6] [nM] | ILS at 100 mg/kg/day [8] [%] | further results
1 | COc1ccc(C(=O)NCCN(C)C)c2nc3ccccc3cc12.Cl.Cl | 8.8 | -0.13 | 3.81 | 13.1 | 115 |  | ILS at 30 mg/kg/day [1]: 205%
2 | CN(C)CCNC(=O)c1ccc2cc3ccccc3nc2c1.Cl.Cl | 8100 | -0.53 | 3.94 |  |  |  | ILS [7]: inactive
3 | COc1ccc2cc3cccc(C(=O)NCCN(C)C)c3nc2c1.Cl.Cl | 210 | -0.47 | 4.59 | 2.2 | 470 | 85 | 
4 | CN(C)CCCCNC(=O)c1cccc2cc3ccccc3nc12.Cl | 160 | 0.01 |  | 5.8 | 930 | 100 | ILS at 100 mg/kg/day [9]: 143%
5 | CN(C)CCNC(=O)c1cccc2cc3cc(Cl)ccc3nc12.Cl.Cl | 250 | -0.03 |  | 2.4 | 610 | 94 | ILS at 100 mg/kg/day [9]: 106%
6 | COc1cc(C(=O)NCCN(C)C)c2nc3ccccc3cc2c1.Cl.Cl | 30 | -0.13 | 3.34 | 24 | 720 | 105 | ILS at 100 mg/kg/day [9]: 99%
7 | CNCCNC(=O)c1cccc2cc3ccccc3nc12.Cl.Cl | 240 | -0.27 |  | 2.6 | 620 |  | ILS [10]: inactive; ILS [11]: inactive
8 | Cl.Cl.O=C(NCCNCCO)c1cccc2cc3ccccc3nc12 | 240 | -0.22 |  | 7.5 | 1800 |  | ILS [12]: inactive; ILS at 13.3 mg/kg/day [13]: 22%
9 | CN(C)CCNC(=O)c1ccc(Cl)c2cc3ccccc3nc12.Cl.Cl | 33 | 0.04 |  | 11.2 | 370 | 120 | ILS at 100 mg/kg/day [9]: 110%
10 | Cc1cccc2nc3c(C(=O)NCCN(C)C)cccc3cc12.Cl.Cl.O.O | 140 | -0.12 |  | 7 | 980 |  | ILS at 150 mg/kg/day [14]: 60%; ILS at 150 mg/kg/day [15]: 61%
11 | COc1ccc2nc3c(C(=O)NCCN(C)C)cccc3cc2c1.Cl.Cl | 640 | -0.22 | 3.54 | 2.7 | 1700 |  | ILS at 150 mg/kg/day [14]: 46%; ILS at 150 mg/kg/day [16]: 91%
12 | Cc1ccc2cc3cccc(C(=O)NCCN(C)C)c3nc2c1.Cl.Cl | 121 | -0.1 |  | 5.4 Ratio | 658 |  | ILS at 100 mg/kg [17]: 106%; ILS at 100 mg/kg [18]: 82%
13 | CN(C)CCCCCCNC(=O)c1cccc2cc3ccccc3nc12.Cl | 550 | 0.28 |  | 3.6 | 1960 |  | ILS [19]: inactive; ILS at 100 mg/kg/day [20]: 32%
14 | Cc1ccc2cc3ccccc3nc2c1C(=O)NCCN(C)C.Cl.Cl | 12700 | -0.21 |  |  |  |  | ILS [21]: inactive; ILS [22]: inactive
15 | CN(C)CCCCCNC(=O)c1cccc2cc3ccccc3nc12.Cl | 450 | 0.12 |  | 4 | 1800 |  | ILS at 150 mg/kg/day ([19]; route intraperitoneal): 83%; ILS at 225 mg/kg/day [23]: 34%
16 | CN(C)CCNC(=O)c1cccc2c(N)c3ccccc3nc12 |  | -1.11 |  | 3.7 | 55 |  | ILS at 4.5 mg/kg/day [24]: 98%; ILS [25]: inactive
